Screening results (PubChem BioAssay)
Only some compounds are listed: those with a hit (about 2.7% of all), similar ones and a draw of the others.
MC4R barr agon – MC4R agonists recruiting beta-arrestin, primary screen, cell-based, luminescence, agonist arm of biased-ligand search; Melanocortin receptor 4 (Homo sapiens), P32245; U2OS MC4R beta-arrestin complementation; percent of melanotan II response, DMSO zero; 360,000 tested, 0.98% active; activation, % at 8.9 µM;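 active = activation above a per-plate cutoff, the mean activation of sample wells on that plate plus 3 SD, cut at about 8% in these data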
HTR2A ag – mouse Htr2a agonists via beta-arrestin recruitment, primary screen, cell-based, luminescence. CHO-K1 mHTR2A beta-arrestin complementation; percent of 30 µM serotonin response. activation, % at 7.6 µM. 360,000 tested, 0.66% active;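 active = activation above a run cutoff, the mean activation of all tested compounds plus 3 SD, cut at about 14% in these data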;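 note: 0% = plate median of compound wells and 100% = 30 µM serotonin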
Lipid droplet – inhibitors of hepatocyte lipid droplet formation, primary screen, imaging, high-throughput imaging, BODIPY stain; 240,000 tested, 0.4% active; inhibition, % at 6.5 µM; AML12 mouse hepatocytes, oleate lipid droplets; AID 1656, 2009;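 active = lipid droplet intensity inhibited by at least 50%, with more than 500 cells counted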
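Material: mouse AML12 hepatocyte cell line, fixed after treatment; Timing: compound with oleate, overnight; Technique: high-content imaging of BODIPY-stained droplets and DAPI nuclei; Probe or stimulus: oleate, 100 µM final; Dosing: compound at 6.5 µM only.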
PREPL inh – PREPL enzyme inhibitors, primary screen, biochemical, fluorescence polarization. Prolyl endopeptidase-like (Homo sapiens), Q4J6C6. inhibition, % at 5.96 µM. 320,000 tested, 0.68% active. AID 2751, 2010. recombinant PREPL, fluorescence polarization activity-based probe; in the data active = inhibition above about 43%;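 note: 0% = enzyme with DMSO and 100% = wells lacking enzyme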
NTR1 agonist – agonists of human NTR1, primary screen, imaging, U2OS cells, beta-arrestin-GFP, high content; Neurotensin receptor type 1 (Homo sapiens), P30989; NTR1-U2OS beta-arrestin-GFP spot imaging, agonist mode; activation, % at 20 µM; 330,000 tested, 0.17% active;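 active = activation at or above 40% of the spot to cytoplasm intensity ratio, with at least 20 cells analyzed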;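 note: 0% = DMSO without peptide and 100% = 100 nM NTR1 peptide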
Target sequence (P30989 whole entry, looked up): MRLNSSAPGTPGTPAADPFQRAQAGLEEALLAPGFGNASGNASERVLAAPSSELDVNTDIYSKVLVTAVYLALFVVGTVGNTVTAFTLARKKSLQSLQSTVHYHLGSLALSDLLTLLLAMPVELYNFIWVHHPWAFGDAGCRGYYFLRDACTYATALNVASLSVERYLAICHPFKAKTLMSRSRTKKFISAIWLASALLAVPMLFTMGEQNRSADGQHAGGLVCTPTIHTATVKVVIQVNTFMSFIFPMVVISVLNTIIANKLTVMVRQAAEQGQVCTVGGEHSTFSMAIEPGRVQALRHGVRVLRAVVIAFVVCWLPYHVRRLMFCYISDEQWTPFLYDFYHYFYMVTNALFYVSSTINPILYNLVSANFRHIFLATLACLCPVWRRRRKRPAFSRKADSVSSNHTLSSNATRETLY
MC4R antag cAMP – MC4R antagonists of cAMP signaling, primary screen, cell-based, TR-FRET, antagonist arm of biased-ligand search; Melanocortin receptor 4 (Homo sapiens), P32245; MC4R-expressing cells, MTII-stimulated cAMP, LANCE TR-FRET; inhibition, % at 6.5 µM; 360,000 tested, 0.48% active; AID 540295, 2011;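 active = inhibition above its plate's cutoff, the mean of tested wells on that plate plus 3 SD, cut at about 29% in these data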;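 note: 0% = Melanotan II alone and 100% = Melanotan II plus saturating MCL0020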
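system = U2OS cells with stable human MC4R expression | also added = Melanotan II challenge after compound preincubation | dosing = one concentration, 6.5 µM nominal | incubation = compound 30 min, challenge 1 h, detection 1 h | measured by = TR-FRET with Eu-cAMP and labeled anti-cAMP, 671 nm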
Hep lipid conf – hepatocyte lipid droplet accumulation inhibitors, confirmation, imaging, AML12 mouse hepatocytes, single concentration, high-content; shares compounds with Lipid droplet; BODIPY lipid droplet imaging; droplets induced with 100 µM oleic acid; inhibition, % at 5.2 µM; 870 tested, 65% active;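 active = inhibition of lipid droplet metric at least 50%, with more than 300 cells in each of four replicates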;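 note: plate controls were DMSO with oleic acid for no effect and 5 µM Triacsin-C for full effect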
AML12 tox img – AML12 hepatocyte cytotoxicity, counter-screen for hepatic lipid droplet formation project, imaging, DAPI nuclear morphology imaging | shares compounds with Lipid droplet | AML12 mouse hepatocytes; active compounds read high; cells fed 100 µM oleate overnight | z-score at 5 µM | 870 tested, 3% active | AID 463200, 2010; in the data active = z-score above about 6.3;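 note: compound exposure lasted overnight at 37 °C before fixation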
AML12 tox conf – AML12 hepatocyte cytotoxicity, confirmation, cytotoxicity control for hepatic lipid droplet formation project, cell-based, single concentration; shares compounds with Lipid droplet; AML12 mouse hepatocyte viability, ATP luminescence; cells loaded with 100 µM oleic acid; cytotoxicity, % at 50 µM; 530 tested, under 10 active;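 active = cytotoxicity above 50% in each of four replicates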;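 note: compound exposure lasted overnight at 37 °C before the ATP read; 0% = DMSO-treated cells and 100% = wells with no cells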
An asterisk follows results filed as active; . = no result shown.

SMILES	MC4R barr agon	HTR2A ag	Lipid droplet	PREPL inh	NTR1 agonist	MC4R antag cAMP	Hep lipid conf	AML12 tox img	AML12 tox conf
CS(=O)(=O)N(CC(=O)Nc1cccc(Br)c1)Cc1ccccc1	1	7	52*	.	1	5	84*	-0.59	25
COc1ccc(C(=O)C2CCCN(Cc3ccc4c(c3)OCCO4)C2)cc1F (configuration not stated)	0	10	1	-16	3	-2	.	.	.
COc1ccc(NC(=O)[C@H](C)NC(=O)[C@@H]2Cc3ccccc3CN2C(=O)OC(C)(C)C)cc1	-3	-3	55*	7	0	0	91*	-1.1	9
CSCCC(NC(=O)c1cccc(C)c1)C(=O)OCC(=O)NC(=O)c1cccn1C (configuration not stated)	-1	0	-4	5	0	11	.	.	.
COc1cccc(C2=NOC(C(=O)Nc3cc(OC)c(OC)c(OC)c3)C2)c1 (configuration not stated)	-1	-1	.	11	0	11	.	.	.
COc1ccc(N2CCN(C(=O)c3cc(C)on3)CC2)cc1	-1	-4	56*	-2	1	-2	-10	-0.44	.
CCOC(=O)/C(C(=O)Nc1ccccc1Cl)=C1/NC(C)(C)Cc2ccccc21	-1	-3	53*	4	4	5	32	0.35	.
CCOc1ccc(CCNC(=O)CS(=O)Cc2nc(-c3ccc(C)cc3)oc2C)cc1 (configuration not stated)	2	-5	-5	-9	0	23	.	.	.
C=C(C)C1CC=C(C)/C(=N/Nc2ccccc2[N+](=O)[O-])C1 (configuration not stated)	0	5	78*	5	10	13	115*	-0.4	3
Cc1ccc(C)c(S(=O)(=O)N2CCN(C(=O)CCc3c[nH]c4ccccc34)CC2)c1	1	0	.	35	2	8	.	.	.
CCOc1ccc(CCNC(=O)c2cc3sc(Cl)cc3n2C)cc1OCC	-1	2	89*	7	-4	-1	107*	0.67	4
COc1ccccc1NS(=O)(=O)c1cccc(NC(=O)Nc2ccccc2)c1	0	0	-34	-12	8	8	.	.	.
COc1ccc(NC(=O)c2cccc3ccccc23)cc1	-2	0	-3	13	3	-6	.	.	.
CCOc1ccc(NC(=O)CN(C)C(=O)c2ccc(C)c(S(=O)(=O)N3CCCCC3)c2)cc1OCC	-1	-4	63*	.	0	11	63*	0.13	14
COc1cc2c(cc1NC(=S)NC(=O)c1c(OC)cccc1OC)oc1ccccc12	-2	2	105*	-2	3	-1	106*	0.45	18
CCc1ccccc1-n1nnc(-c2ccccc2)n1	-3	1	10	-23	2	-1	.	.	.
Cc1cc(/C=C2\NC(=S)N(C)C2=O)ccc1N1CCCC1	-2	-1	-5	8	-4	2	.	.	.
COc1ccc(C)cc1NC(=O)CCC(=O)Nc1ccc2nc(N3CCN(C)CC3)cc(C)c2c1	.	.	105*	10	0	.	104*	0.15	-5
CCOc1ccccc1NC(=O)c1cccc(NC(=O)C2CCCC2)c1	-1	-2	63*	0	6	15	95*	0.46	4
O=C(NCc1ccccc1)C(c1ccccc1F)N(C(=O)c1csnn1)C1CCCC1 (configuration not stated)	2	10	71*	2	1	4	92*	-0.75	12
O=C(CCc1ccc(O)cc1)c1c(O)cc(O)cc1O	1	-4	-40	5	-1	7	.	.	.
CCc1ccc(C(=O)NC(=S)Nc2ccc3c(c2)OCCO3)cc1	-1	0	-28	16	9	1	.	.	.
COC(=O)Cn1c(O)c(N=NC(=O)CNC(=O)COc2cccc(C)c2)c2ccccc21	-1	3	68*	13	4	5	25	-1.1	.
O=C(COC(=O)/C=C/c1cccc(Br)c1)NC1CCCCCC1	-2	4	.	17	-2	5	.	.	.
O=C(NC(=S)Nc1ccccn1)c1ccc(-c2ccccc2)cc1	1	2	94*	7	4	7	16	-0.62	.
SMILES	MC4R barr agon	HTR2A ag	Lipid droplet	PREPL inh	NTR1 agonist	MC4R antag cAMP	Hep lipid conf	AML12 tox img	AML12 tox conf
CCCCc1ccc(NC(=O)CSc2nnc(C)c(=O)n2N)cc1	-3	0	81*	14	0	0	106*	0.44	21
CCCCCn1c2c(c(=N)c3ccccc31)CCC2	0	-4	9	19	3	6	.	.	.
N=c1c(C(=O)NCCN2CCOCC2)cc2c(=O)n3ccccc3nc2n1CCCN1CCOCC1	-2	2	52*	7	-1	-5	16	-0.46	.
O=c1[nH][nH]c(=O)n1-c1ccccc1	-1	-4	7	0	-1	7	.	.	.
CCCN(CCC)c1ccc(CC(=O)NC(C)Cc2ccccc2)cc1 (configuration not stated)	0	-4	101*	16	0	1	109*	-0.95	3
CN1CC(=O)Nc2ccc([N+](=O)[O-])cc2C1=O	1	2	91*	-4	0	12	26	-1.2	.
Cc1cccc(OCC(=O)N/N=C/c2cn[nH]c2-c2ccc(Cl)c(Cl)c2)c1	4	2	.	-29	15	15	.	.	.
COc1cccc(N(C(=O)c2snc(C(N)=O)c2N)C(C(=O)NCC2CCCO2)c2ccc(F)cc2)c1 (configuration not stated)	-1	5	3	8	1	3	.	.	.
COc1cccc(N=Nc2c(C)[nH]n(-c3ccccc3)c2=O)c1	0	6	51*	5	5	9	103*	-0.7	12
